ChEMBL document CHEMBL1123227, “Tricyclic epines. Novel (E)- and (Z)-11H-dibenz[b,e]azepines as potential central nervous system agents. Variation of the basic side chain” (1986)

Legend:
Type in all cases: functional
Mus musculus [1] = species: Mus musculus; assay: Anticholinergic activity relative with respect to clozapine.
Mus musculus [2] = species: Mus musculus; assay: Anticholinergic activity in mice.
Outline: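 Groups of 10 female NMRI mice received a lethal dose of physostigmine (0.825 mg/kg sc). Test substances were given orally 30 min before the physostigmine.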

Mus musculus [3] = species: Mus musculus; assay: Sedative activity relative with respect to clozapine.
Mus musculus [4] = species: Mus musculus; assay: Sedative activity in mice
Rattus norvegicus [5] = species: Rattus norvegicus; assay: Compound was tested or the anti-tryptamine activity in rats relative with respect to clozapine.
Outline: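 Rats dosed ip 30 min before tryptamine hydrochloride 16 mg/kg iv. Effect means front paw clonic movements absent over 5 min observation after tryptamine. ED50 is the dose preventing the symptom in half the animals (Probit analysis); relative activity referenced to clozapine.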

Rattus norvegicus [6] = species: Rattus norvegicus; assay: Compound was tested or the anti-tryptamine activity in rats
Outline: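 Rats were challenged with tryptamine hydrochloride (16 mg/kg iv), with test substances given ip 30 min beforehand. Activity was scored as absence of clonic front paw movements over a 5 min observation after tryptamine. ED50 was the dose preventing the symptom in half the animals, determined by Probit analysis.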

Oryctolagus cuniculus = species: Oryctolagus cuniculus; assay: Compound was tested for the muscle-relaxing activity in rabbits
Outline: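 Muscle electrical activity during contraction was recorded and pulses were counted. A 5 s extension was repeated every 1 min. Once pulse counts were constant (control value), the substance was given iv, and post-dose pulses were related to that value. Four to six animals were used per dose. ED50 was the dose halving muscle activity from the initial value.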

Row | Structure (SMILES) | Relative activity (Mus musculus [1]) | ED50 (Mus musculus [2]) [mg/kg] | Relative activity (Mus musculus [3]) | ED50 (Mus musculus [4]) [mg/kg] | Relative activity (Rattus norvegicus [5]) | ED50 (Rattus norvegicus [6]) [mg/kg] | ED50 (Oryctolagus cuniculus) [mg/kg]
1 | CN(C)CCCOC1=Nc2ccccc2/C(=C/C#N)c2ccccc21 | 0.59 | 24 | <0.04 | > 100 | – | – | –
2 | CCN1CCN(C2=Nc3ccccc3C(=CC#N)c3ccccc32)CC1 | – | – | – | – | 0.76 | 6.6 | ~0.32
3 | N#C/C=C1/c2ccccc2N=C(N2CCNCC2)c2ccccc21 | 0.66 | 21.3 | 0.15 | 30.6 | – | – | –
4 | N#C/C=C1/c2ccccc2N=C(N2CCN(CCO)CC2)c2ccccc21 | 0.21 | ~68.1 | 0.32 | 14.6 | – | – | –
5 | N#C/C=C1/c2ccccc2N=C(N2CCC(O)CC2)c2ccccc21 | <0.14 | > 100 | <0.1 | > 46.4 | – | – | –
6 | CC1CN(C)CCN1C1=Nc2ccccc2/C(=C/C#N)c2ccccc21 (stereo not drawn) | 0.66 | ~21.5 | 0.22 | ~21.5 | – | – | –
7 | CCN1CCN(C2=Nc3ccccc3/C(=C\C#N)c3ccccc32)CC1 | – | – | – | – | <0.05 | > 100 | –
8 | CC1CCN(C2=Nc3ccccc3/C(=C/C#N)c3ccccc32)CC1 | <0.3 | > 46.4 | 0.07 | ~68.1 | – | – | –
9 | Cc1ccc2c(c1)/C(=C/C#N)c1ccccc1C(N1CCN(C)CC1)=N2 | – | – | – | – | 0.23 | ~21 | ~0.1
10 | CCN1CCN(C2=Nc3ccccc3/C(=C/C#N)c3ccccc32)CC1 | <0.66 | > 21.5 | 1.7 | 2.79 | – | – | –
11 | C[N+]1([O-])CCN(C2=Nc3ccccc3/C(=C/C#N)c3ccccc32)CC1 | 0.14 | ~100 | 0.26 | – | – | – | –
12 | CN1CCC(NC2=Nc3ccccc3/C(=C/C#N)c3ccccc32)CC1 | 0.21 | ~68.1 | <0.04 | > 100 | – | – | –
13 | CN1CCN(C2=Nc3ccccc3C(=CC#N)c3ccccc32)CC1 | – | – | – | – | 0.17 | 30 | 0.059
14 | CN(C)CCOC1=Nc2ccccc2/C(=C/C#N)c2ccccc21 | 0.57 | 24.9 | 0.14 | 34.8 | – | – | –
15 | N#C/C=C1/c2ccccc2N=C(N2CC[N+]([O-])(CCO)CC2)c2ccccc21 | 0.36 | 39 | 0.46 | 10.3 | – | – | –
16 | CN(C)CCCNC1=Nc2ccccc2/C(=C/C#N)c2ccccc21 | <0.3 | > 46.4 | <0.1 | > 46.4 | – | – | –
17 | CN1CCN(C2=Nc3ccccc3/C(=C/C#N)c3ccccc32)CC1 | 0.81 | – | – | – | 0.06 | 79 | 0.046
18 | CN(C)CCN(C)C1=Nc2ccccc2/C(=C/C#N)c2ccccc21 | 0.45 | ~31.6 | 0.32 | ~14.7 | – | – | –
19 | CN1CCN(C2=Nc3ccc(Cl)cc3/C(=C/C#N)c3ccccc32)CC1 | 0.88 | 16.1 | 0.19 | 25.6 | – | – | –
20 | CN1CCN(C2=Nc3ccccc3/C(=C\C#N)c3ccccc32)CC1 | 3 | – | <0.2 | – | 0.16 | 32 | ~1
21 | N#C/C=C1/c2ccccc2N=C(N2CCN(CCN3CCOC3=O)CC2)c2ccccc21 | 0.28 | 51 | 0.12 | 39.4 | – | – | –
22 | N#C/C=C1/c2ccccc2N=C(N2CCC(O)(c3ccccc3)CC2)c2ccccc21 | <0.14 | > 100 | <0.1 | > 46.4 | – | – | –
23 | Cc1ccc2c(c1)N=C(N1CCN(C)CC1)c1ccccc1C2=CC#N | 0.45 | – | 5.9 | 0.8 | 0.83 | 6 | 0.028
24 | N#C/C=C1/c2ccccc2N=C(N2CCOCC2)c2ccccc21 | <0.14 | > 100 | < 0.04 | > 100 | – | – | –
